In ChEMBL document CHEMBL3992522, “Antileishmanial Activity of Pyrazolopyridine Derivatives and Their Potential as an Adjunct Therapy with Miltefosine” (J Med Chem, 2017):
Active and inactive are the calls of the source. No cut-off for these calls is given here.

Assays:
[1] = Tmax in Swiss mouse at 50 mg/kg, po by LC-MS/MS analysis; assay type: ADME, organism-based; settings: in vivo
[2] = system: Mus musculus; assay: Decrease in IL-10 level in Balb/c mouse splenocytes infected with Leishmania donovani amastigote forms at 25 mg/kg, ip co-treated with 5 mg/kg, po miltefosine administered for 5 consecutive days measured on day 7 post last treatment by sandwich ELISA relative to control; assay type: functional
In short: (§1)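 Splenocytes (2×10^6) from treated infected BALB/c mice taken on day 4 or 7 post-treatment. Cultured in phenol-red-free RPMI 1640 with 5 μg/mL soluble L. donovani antigen for 72 h at 37 °C, 5% CO2. Supernatant cytokines measured by sandwich ELISA against a standard curve. Mean ± SD, n = 5 mice per group, three independent experiments.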

[3] = Stability in pH 1.2 simulated gastric fluid at 5 ug/ml after 120 mins by HPLC method
In short: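 Incubated in simulated gastric fluid (pH 1.2) or simulated intestinal fluid (pH 6.5); percentage remaining intact determined after 120 min.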

[4] = Cmax in Swiss mouse at 50 mg/kg, po by LC-MS/MS analysis; assay type: ADME, organism-based; set-up: dose 50 mg/kg, route oral; settings: in vivo
[5] = system: Leishmania donovani; assay: Antileishmanial activity against Leishmania donovani amastigote forms infected in Balb/c mouse assessed as reduction in spleen weight at 12.5 to 200 mg/kg, ip administered for 5 consecutive days co-treated with 5 to 25 mg/kg, po miltefosine; assay type: functional, organism-based
[6] = system: Leishmania donovani; assay: Induction of mitochondrial membrane potential loss in Leishmania donovani MHOM/IN/80/DD8 promastigote forms at 50 uM after 12 hrs by JC-1 staining based flow cytometry (reference value: 5.02%); assay type: functional
[7] = system: Leishmania donovani; assay: Antileishmanial activity against Leishmania donovani amastigote forms infected in Balb/c mouse assessed as inhibition of parasitic burden in liver at 50 mg/kg, ip administered for 5 consecutive days measured 1 week post last treatment by Giemsa staining based assay relative to control; assay type: functional; settings: 168 h
[8] = system: Mus musculus; assay: Increase in IL-12 level in Balb/c mouse splenocytes infected with Leishmania donovani amastigote forms at 25 mg/kg, ip co-treated with 5 mg/kg, po miltefosine administered for 5 consecutive days measured on day 7 post last treatment by sandwich ELISA relative to control; assay type: functional; in short: as §1
[9] = system: Leishmania donovani; assay: Antileishmanial activity against Leishmania donovani MHOM/IN/80/DD8 promastigote forms harboring luciferase gene after 72 hrs by Steady-Glo reagent based luminescence assay; assay type: functional; settings: MHOM/IN/80/DD8, 72 h
In short: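 Exponential-phase Dd8-Luc promastigotes at 1×10^6/mL in M199 with 10% FBS, 24 °C, given 50 and 25 µM for 72 h. Vehicle 0.1% DMSO. Steady-Glo added 1:1, luminescence (RLU) read. IC50 from four-parameter Hill regression, derived only where inhibition exceeded 90%. Means of at least three independent experiments.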

[10] = system: Leishmania donovani; assay: Antileishmanial activity against Leishmania donovani amastigote forms infected in Balb/c mouse assessed as inhibition of parasitic burden in liver at 50 mg/kg, ip administered for 5 consecutive days measured up to 7 weeks post treatment by Giemsa staining based assay; assay type: functional, organism-based
[11] = system: Leishmania donovani; assay: Antileishmanial activity against Leishmania donovani MHOM/IN/80/DD8 amastigote forms harboring luciferase gene infected in mouse J774 cells at 4.05 uM up to 72 hrs by Giemsa staining based assay relative to control; assay type: functional; settings: MHOM/IN/80/DD8, J774, 72 h
In short: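 J774 macrophages in chamber slides infected with Dd8 promastigotes (1:10 cell:parasite in methods; 1:8 in legend) for 24 h, then treated 48 and 72 h. Cells methanol-fixed, stained with 20% Giemsa. Amastigotes per 100 macrophages counted against untreated infected controls.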

[12] = system: Leishmania donovani; assay: Antileishmanial activity against Leishmania donovani MHOM/IN/80/DD8 amastigote forms harboring luciferase gene infected in mouse J774 cells at 25 uM after 72 hrs by Steady-Glo reagent based luminescence assay relative to control; assay type: functional; settings: MHOM/IN/80/DD8, J774, 72 h, read-out: GI
In short: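 Stationary-phase luciferase-expressing Dd8 promastigotes infected into J774 macrophages (4×10^4/mL seeded, 24 h, 37 °C, 5% CO2) at 1:8 macrophage:parasite for 24 h. Non-internalised parasites washed off. Compounds added at 50 and 25 µM in RPMI/10% FBS for 72 h. Lysis with Steady-Glo luciferin reagent plus PBS, luminescence read. Inhibition relative to untreated infected controls.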

[13] = Cytotoxicity against African green monkey Vero cells assessed as cell viability up to 200 uM after 72 hrs by MTT assay relative to control; assay type: cell-based; settings: chlorocebus sabaeus, read-out: Activity
[14] = system: Leishmania donovani; assay: Antileishmanial activity against Leishmania donovani amastigote forms infected in Balb/c mouse assessed as inhibition of parasitic burden in liver at 100 mg/kg, ip administered for 5 consecutive days measured on day 7 post last treatment by Giemsa staining based assay relative to control; assay type: functional; settings: 168 h
[15] = system: Mus musculus; assay: Decrease in IL-10 level in Balb/c mouse splenocytes infected with Leishmania donovani amastigote forms at 25 mg/kg, ip co-treated with 5 mg/kg, po miltefosine administered for 5 consecutive days measured on day 4 post last treatment by sandwich ELISA relative to control; assay type: functional; in short: as §1
[16] = Selectivity index, ratio of CC50 for African green monkey Vero cells to IC50 for Leishmania donovani MHOM/IN/80/DD8 amastigote forms infected in mouse J774 cells; assay type: toxicity, cell-based; settings: read-out: Ratio CC50/IC50
In short: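 CC50: Vero or J774 cells (1×10^5/well) exposed 72 h to seven two-fold dilutions, 500–7.81 μM; MTT 2 h at 37 °C, formazan in DMSO read at 540 nm. IC50: luciferase-expressing Dd8 amastigotes in J774 macrophages (1:8), 72 h, luminescence, four-parameter Hill fit. SI = CC50/IC50, IC50 mean of three experiments.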

[17] = system: Leishmania donovani; assay: Antileishmanial activity against Leishmania donovani amastigote forms infected in Balb/c mouse assessed as inhibition of parasitic burden in liver at 25 mg/kg, ip co-treated with 5 mg/kg, po miltefosine administered for 5 consecutive days measured on day 4 and 7 post last treatment by Giemsa staining based assay relative to control; assay type: functional
In short: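 Combination study with seven groups of 5 infected BALB/c mice, including vehicle (8% DMSO i.p.), infected untreated and miltefosine-alone groups. Treatment daily for 5 days, test compound i.p. and miltefosine orally. Mice killed on days 4 and 7 post-treatment; liver and spleen parasite load counted on Giemsa-stained stamp smears and expressed as LDU relative to infected untreated mice. Mean ± SD, n = 5, three independent experiments.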

[18] = system: Mus musculus; assay: Toxicity in Balb/c mouse infected with Leishmania donovani amastigote forms assessed as changes in body weight at 12.5 to 200 mg/kg, ip co-treated with 5 to 25 mg/kg, po miltefosine for 5 consecutive days; assay type: organism-based; settings: in vivo
[19] = system: Leishmania donovani; assay: Antileishmanial activity against Leishmania donovani amastigote forms infected in Balb/c mouse assessed as inhibition of parasitic burden in liver at 25 mg/kg, ip administered for 5 consecutive days measured on day 7 post last treatment by Giemsa staining based assay relative to control; settings: 168 h
[20] = AUC (0 to infinity) in Swiss mouse at 50 mg/kg, po by LC-MS/MS analysis; assay type: ADME, organism-based; set-up: dose 50 mg/kg, route oral, time infinity; settings: in vivo

## COc1ccc(C2C3=C(CCC3=O)Nc3c2c(-c2c[nH]c4ccccc24)nn3-c2ccc(Cl)c(Cl)c2)cc1OC (stereo not given)
[1]
  Tmax: 1.75 h
[2]
  inhibition (INH): 94%
[3]
  Stability: 85%
[4]
  Cmax: 4.88 µM
[5]
  Activity: Active
[6]
  Activity: 32.9%
[7]
  inhibition in vivo at 50 mg/kg: > 93%
[8]
  fold change (FC): 11.3
[9]
  IC50: 7.19 µM
[10]
  inhibition: Active
[11]
  inhibition at 4.05 µM: > 93%
[12]
  inhibition of growth at 25 µM: 96.8%
[13]
  viability at 72 h: > 95%
[14]
  inhibition in vivo at 100 mg/kg: 92.7%
[15]
  inhibition (INH): 91%
[16]
  selectivity ratio: 108
[17]
  inhibition (INH): >92%
[18]
  Activity: Non-Toxic
[19]
  inhibition in vivo at 25 mg/kg: > 48%
[20]
  AUC(0-inf): 31.7 µM·h
